Active and inactive are the calls of the source. The rule behind the calls is not given here.
Biological target: T1, Farnesyl pyrophosphate synthase (Homo sapiens, UniProt P14324)
T1 sequence (P14324 whole entry): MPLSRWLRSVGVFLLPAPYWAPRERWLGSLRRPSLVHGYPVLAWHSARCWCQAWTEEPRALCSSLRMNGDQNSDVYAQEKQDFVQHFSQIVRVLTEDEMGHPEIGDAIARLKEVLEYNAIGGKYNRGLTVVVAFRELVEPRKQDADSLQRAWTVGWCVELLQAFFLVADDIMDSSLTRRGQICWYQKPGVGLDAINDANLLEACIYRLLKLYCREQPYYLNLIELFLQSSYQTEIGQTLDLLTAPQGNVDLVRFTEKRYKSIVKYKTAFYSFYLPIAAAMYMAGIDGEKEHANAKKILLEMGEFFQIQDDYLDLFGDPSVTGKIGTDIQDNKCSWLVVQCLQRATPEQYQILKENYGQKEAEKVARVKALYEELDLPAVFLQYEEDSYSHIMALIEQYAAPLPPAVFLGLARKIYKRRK
Test: Inhibition of recombinant FDPS (unknown origin) assessed as decrease in […] level using GPP and [14C]IPP as substrate treated with enzyme for 10 mins prior to substrate challenge for 30 mins by liquid scintillation counting analysis
Conditions: not given

IC50 [µM] | SMILES
1000 | O=C(O)C(Cc1cccnc1)P(=O)(O)O (stereo unspecified)
2000 | O=C(O)C(O)(Cc1ccc[n+]([O-])c1)P(=O)(O)O (stereo unspecified)
200 | O=C(O)C(O)(Cc1cccnc1)P(=O)(O)O (stereo unspecified)
> 2000 | O=C(O)C(Cc1ccc[n+]([O-])c1)P(=O)(O)O (stereo unspecified)

Biological target: not listed separately
Test: Inhibition of recombinant GGTase 2 (unknown origin) using recombinant Rab1A and [3H]GGPP as substrate after 20 mins in presence of recombinant REP-2 by liquid scintillation counting analysis
Parameters: species or system Homo sapiens
Conditions: not given

IC50 [µM] | SMILES
1100 | O=C(O)C(Cc1cccnc1)P(=O)(O)O (stereo unspecified)
1800 | O=C(O)C(O)(Cc1ccc[n+]([O-])c1)P(=O)(O)O (stereo unspecified)
700 | O=C(O)C(O)(Cc1cccnc1)P(=O)(O)O (stereo unspecified)
800 | O=C(O)C(Cc1ccc[n+]([O-])c1)P(=O)(O)O (stereo unspecified)

Biological target: Geranylgeranyl transferase type I (Homo sapiens) (UniProt P49354+P53609)
Test: Inhibition of GGTase 1 in human RPMI8226 cells assessed as unmodified Rap1a accumulation at 5 mM incubated for 48 hrs by immunoblot method
Assay type: cell-based
Conditions: RPMI-8226
Outline: (§1)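 RPMI-8226 myeloma cells exposed 48 h to lovastatin (20 μM) or bisphosphonates (5 mM), untreated cells as reference. Whole-cell lysates made in RIPA buffer, membrane (detergent) fraction by Triton X-114 partitioning; immunoblotting with β-tubulin (lysate) or calnexin (detergent fraction) as loading controls. Rap1a antibody recognizes only unprenylated protein. Blots representative of two independent experiments.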

inhibition | SMILES
inactive | O=C(O)C(Cc1cccnc1)P(=O)(O)O (stereo unspecified)
inactive | O=C(O)C(O)(Cc1ccc[n+]([O-])c1)P(=O)(O)O (stereo unspecified)
inactive | O=C(O)C(O)(Cc1cccnc1)P(=O)(O)O (stereo unspecified)
inactive | O=C(O)C(Cc1ccc[n+]([O-])c1)P(=O)(O)O (stereo unspecified)

Test system: RPMI-8226
Test: Inhibition of GGTase 2 in human RPMI8226 cells assessed as reduction in membrane bound Rab6 protein at 5 mM incubated for 48 hrs by immunoblot method
Assay type: cell-based
Conditions: not given
Outline: as §1

SMILES | inhibition
O=C(O)C(Cc1cccnc1)P(=O)(O)O (stereo unspecified) | Active
O=C(O)C(O)(Cc1ccc[n+]([O-])c1)P(=O)(O)O (stereo unspecified) | Active
O=C(O)C(O)(Cc1cccnc1)P(=O)(O)O (stereo unspecified) | Active
O=C(O)C(Cc1ccc[n+]([O-])c1)P(=O)(O)O (stereo unspecified) | inactive

Test system: RPMI-8226
Test: Induction of apoptosis in human RPMI8226 cells assessed as increase in PARP cleavage at 20 uM incubated for 48 hrs by immunoblot method
Assay type: functional, cell-based
Conditions: not given
Outline: as §1

SMILES | Activity
CC[C@H](C)C(=O)O[C@H]1C[C@@H](C)C=C2C=C[C@H](C)[C@H](CC[C@@H]3C[C@@H](O)CC(=O)O3)[C@H]21 | Active

Test system: RPMI-8226
Test: Induction of apoptosis in human RPMI8226 cells assessed as increase in caspase-3 cleavage at 20 uM incubated for 48 hrs by immunoblot method
Assay type: functional, cell-based
Conditions: not given
Outline: as §1

SMILES | Activity
CC[C@H](C)C(=O)O[C@H]1C[C@@H](C)C=C2C=C[C@H](C)[C@H](CC[C@@H]3C[C@@H](O)CC(=O)O3)[C@H]21 | Active

Test system: RPMI-8226
Test: Induction of apoptosis in human RPMI8226 cells assessed as increase in PARP cleavage at 5 mM incubated for 48 hrs by immunoblot method
Assay type: functional, cell-based
Conditions: not given
Outline: as §1

SMILES | Activity
O=C(O)C(Cc1cccnc1)P(=O)(O)O (stereo unspecified) | Active
O=C(O)C(O)(Cc1cccnc1)P(=O)(O)O (stereo unspecified) | Active
O=C(O)C(Cc1ccc[n+]([O-])c1)P(=O)(O)O (stereo unspecified) | Active

Test system: RPMI-8226
Test: Induction of apoptosis in human RPMI8226 cells assessed as increase in caspase-3 cleavage at 5 mM incubated for 48 hrs by immunoblot method
Assay type: functional, cell-based
Conditions: not given
Outline: as §1

SMILES | Activity
O=C(O)C(Cc1cccnc1)P(=O)(O)O (stereo unspecified) | Active
O=C(O)C(O)(Cc1cccnc1)P(=O)(O)O (stereo unspecified) | Active
O=C(O)C(Cc1ccc[n+]([O-])c1)P(=O)(O)O (stereo unspecified) | Active

Test system: RPMI-8226
Test: Induction of endoplasmic reticulum stress in human RPMI8226 cells assessed as increase in calnexin cleavage at 5 mM incubated for 48 hrs by immunoblot method
Assay type: functional, cell-based
Conditions: not given

SMILES | Activity
O=C(O)C(Cc1cccnc1)P(=O)(O)O (stereo unspecified) | Active
O=C(O)C(O)(Cc1cccnc1)P(=O)(O)O (stereo unspecified) | Active
O=C(O)C(Cc1ccc[n+]([O-])c1)P(=O)(O)O (stereo unspecified) | Active

Test system: RPMI-8226
Test: Inhibition of GGTase 2 in human RPMI8226 cells assessed as disruption of monoclonal protein trafficking by measuring accumulation of intracellular lambda light chain at 5 mM incubated for 48 hrs by ELISA
Assay type: cell-based
Conditions: not given
Outline: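 RPMI-8226 cells treated 48 h with lovastatin (20 μM) or bisphosphonates (5 mM); intracellular lambda light chain quantified by ELISA, expressed as percentage of untreated control (mean + SD, n=3); unpaired two-tailed t-test against untreated cells.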

SMILES | inhibition
O=C(O)C(Cc1cccnc1)P(=O)(O)O (stereo unspecified) | inactive
O=C(O)C(O)(Cc1ccc[n+]([O-])c1)P(=O)(O)O (stereo unspecified) | Active
O=C(O)C(O)(Cc1cccnc1)P(=O)(O)O (stereo unspecified) | Active
O=C(O)C(Cc1ccc[n+]([O-])c1)P(=O)(O)O (stereo unspecified) | inactive

From ChEMBL document CHEMBL3421571, “N-Oxide derivatives of 3-(3-pyridyl)-2-phosphonopropanoic acids as potential inhibitors of Rab geranylgeranylation” (Bioorg Med Chem Lett, 2015)
